This excerpt belongs to a sample that is enriched for hits.
Insulin prom act – activators of insulin promoter-driven GFP, primary screen, imaging, TRM-6 cells (human fetal islet line), eGFP reporter, cell count. plate-scaled: unstimulated 0, stimulated control 100. activation, % at 2 µM. 130,000 compounds, 0.81% hits. AID 1296, 2008;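 active means activation at 2 µM above a set limit, confirmed on inspection of the cell images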;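 further: share of cells whose green reporter signal exceeds an intensity cutoff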
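Material: TRM-6 insulin promoter–eGFP reporter cells. Buffer or medium: Low-glucose (5.5 mM) medium with tamoxifen. Probe or stimulus: tamoxifen at 0.75 µM added at seeding for reporter induction. Times: tamoxifen pre-incubation 15 h overnight, then compound exposure 48 h at 37 °C. Detection: high-content imaging of fixed cells with Hoechst nuclear stain.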
* = called active by the depositor.

SMILES | Insulin prom act
CN(C)S(=O)(=O)c1ccc(C(=O)Nc2ccc(CN3CCCC3)cc2)cc1 | 5.6
COc1ccc(NS(=O)(=O)c2ccc(OCC(=O)N3CCOCC3)cc2)cc1 | 0.0
O=S(=O)(NCc1csc(-c2cccnc2)n1)c1cccs1 | 50.0
COc1cc(/C=N/NC(=O)c2ccoc2C)cc(OC)c1OC | 3.3
Cc1ccc(S(=O)(=O)N2CCC[C@H]2C(=O)OC(C)C(=O)Nc2ncc(Cl)cc2Cl)cc1 (stereo not given in full) | -2.9
CC(Oc1ccccc1)C(=O)NC1CC(C)(C)NC(C)(C)C1 (stereo not given) | -8.3
CCCCNC(=S)NNC(=O)c1ccc(Br)o1 | -7.1
O=C(O)CCC(=O)NC1CCCCC1NC(=O)CCC(=O)O (stereo not given) | 6.5
COCCn1cnnc1SCC(=O)Nc1ccc(Br)cc1F | 0.0
CCc1ccccc1NC(=O)N1CCC(NC(=O)C(Cc2ccccc2)NC(C)=O)CC1 (stereo not given) | 6.7
O=C(NCc1ccccc1)Nc1cccn(Cc2ccccc2Cl)c1=O | -5.3
CCCC(=O)Nc1ccc(Br)c(Cl)c1 | 442.9*
CN1\C(=C/C=C/C=C/C=[N+](C)C)C(C)(C)c2ccccc21 | 566.7*
Cc1cccc(C)c1NC(=O)C1(NC(=O)C2CCCN2C(=O)OC(C)(C)C)CCCCC1 (stereo not given) | 171.4*
CCOC(=O)c1ccc(NS(=O)(=O)N2CCCCCC2)cc1 | 5.4
Cc1ccc(Cn2nnnc2CN2CCC(O)(c3ccc(F)cc3)CC2)cc1 | 0.0
COc1ccc(CCNc2cc(=O)[nH]c(N)n2)cc1 | 615.4*
O=C1C2C3C=CC(C4CC34)C2C(=O)N1/N=C/c1cccs1 (stereo not given) | 9.7
O=C(N/C(=C/c1cccs1)C(=O)N1CCOCC1)c1ccccc1 | 7.1
COC(=O)CCN(C(=O)c1ccc(OC(C)=O)cc1)c1ccccn1 | 75.7*
CCCCCC/C(=N\NS(C)(=O)=O)c1ccccc1 | 0.0
CC(C)(C)NC(=O)CSc1nnc(-c2ccncc2)o1 | 191.7
CC(C)(C)C(=O)NC(=S)NNC(=O)C(c1ccccc1)c1ccccc1 | 0.0
Cc1cccc(NC(=O)N2CCC(n3nnc4cc(C)ccc43)CC2)c1 | 0.0
CCC(=O)Nc1nc2nc(C)cc(=O)n2[nH]1 | -4.2
SMILES | Insulin prom act
Cn1nc(C(=O)NCc2cccs2)c2ccccc2c1=O | 76.0*
COc1ccc(NC(=O)c2ccc(COc3ccccc3)o2)cc1 | -5.4
CCCS(=O)(=O)N1CCN=C1SCc1ccc(C)cc1 | 0.0
CCCn1c(CCC(=O)O)ccc1-c1cccs1 | -3.2
Cc1nc(NCCc2ccccc2)c2oc3ccccc3c2n1 | -68.8
COc1ccc(/C=C2/C(=O)N=C(N)N2C)cc1OC | 252.2*
CN1CCN(S(=O)(=O)c2ccc(N(C)CC(=O)Nc3ccc(F)cc3)nc2)CC1 | -20.0
CCNc1nc(C)c(CN(C(C)=O)c2ccccc2)nc1C#N | 0.0
Cc1nn2c(=O)cc(COC(=O)c3ccc(S(=O)(=O)N4CCCCC4)cc3)nc2s1 | 0.0
O=C(Nc1cccc(S(=O)(=O)N2CCOCC2)c1)[C@@H]1CCCN1S(=O)(=O)c1ccc(Cl)cc1 | 103.2
COC(=O)c1sccc1-n1cccc1C(=O)NCc1ccccc1 | -9.1
COc1cc(CN(C)Cc2ccccc2)cc(OC)c1O | 0.0
O=C(NNC(=O)C1CC(c2cccs2)=NO1)NC1CCCCC1 (stereo not given) | 106.7
N=C1SCC(=O)N1c1ncc(Cc2cccc(Cl)c2)s1 | 408.3*
O=C(NCC1CCCO1)C1c2ccccc2C(=O)N1C1CCCCCCC1 (stereo not given) | 0.0
COc1ccccc1NC(=O)c1ccccc1-c1nc(-c2ccccc2OC)no1 | 400.0*
O=C(c1ccco1)N1CCN(C(c2coc3ccc(Cl)cc3c2=O)c2nnnn2C2CCCC2)CC1 (stereo not given) | 0.0
Cn1nnc2cc(C(=O)NCc3ccco3)ccc21 | 6.7
COc1ccc(-c2nsc(SCC(=O)Nc3cc(C)on3)n2)cc1 | 2.5
CCS(=O)(=O)Nc1ccc(C2=NN(S(C)(=O)=O)C(c3cccs3)C2)cc1 (stereo not given) | 106.3
C=CCc1cccc(CNc2nc3ccccc3n2CCN2CCOCC2)c1O | 168.8
Cc1ccc(OCCOCCOc2cccc3cccnc23)c(Br)c1 | 8.3
CCC(CO)NC1=CC(=O)CCC1 (stereo not given) | 0.0
c1cncc(CNc2nc(N3CCOCC3)nc(N3CCOCC3)n2)c1 | 2.9
O=C(CCCN1C(=O)c2ccccc2C1=O)Nc1cccnc1 | -9.5
SMILES | Insulin prom act
COc1cccc(/C(O)=C2/C(=O)C(=O)N(CCN3CCOCC3)C2c2cccnc2)c1 (stereo not given) | 530.8*
Cc1nc(SCC(=O)Nn2c(-c3ccccc3)nc3ccccc3c2=O)n[nH]1 | -2.9
CCc1noc(C)c1C(=O)Nc1nc(-c2ccc(Cl)cc2Cl)cs1 | -7.4
COc1ccc(S(=O)(=O)N2CCOCC2)c(Cl)c1Cl | -7.0
COc1cc2c(cc1OC)C(C)N(C(=O)c1ccc(Br)o1)CC2 (stereo not given) | -6.1
O=C(NCCCN1CCCC1=O)C1CCN(S(=O)(=O)N2CCOCC2)CC1 | 130.5
C/C(=N\NC(=O)c1cccc(Cl)c1)c1cccc(NC(=O)C(C)C)c1 | 2.7
Cc1ccc(NC2=NC(=S)N(CC#N)C23CCCCC3)cc1 | 6.5
COCCNC(=O)C(C)Oc1ccc(Cl)cc1Cl (stereo not given) | -7.1
CC(C)c1ccc(/C=N/NC(=O)c2cccc(Cl)c2)cc1 | 516.7*
CCOC(=O)c1ccc(N2C(=O)c3n[nH]c(-c4ccco4)c3C2c2cccc([N+](=O)[O-])c2)cc1 (stereo not given) | -3.4
COc1ccc(-n2c(Cn3c(=O)sc4ccccc43)nnc2SC)cc1 | 12.5
CCCCC(=O)NCc1ccc(Cl)cc1 | 9.4
O=c1c2ccccc2c(C=NCCCN2CCOCC2)c(O)n1Cc1ccccc1 | -3.2
Cc1cc(C(=O)CCl)c(C)n1CCc1ccc(F)cc1 | -100.0
O=C(CSc1nnc(-c2ccncc2)n1-c1ccc(Cl)cc1)NCc1cccs1 | -7.9
CCSc1cnc(-c2ccccc2)n1CC | -84.6
O=C(CCc1ccccc1)NCCc1nc2ccccc2[nH]1 | 6.7
CCC(C)(C)NC(=O)COc1ccc(OCc2ccccc2)cc1 | 0.0
CSc1ccccc1-c1nnc(-c2ccccc2)o1 | 9.4
O=C(/C=C/c1ccc([N+](=O)[O-])s1)N1CCCCC1 | 327.8*
O=C(NCc1ccccc1)c1ccc(S(=O)(=O)C(F)F)cc1 | -3.3
CCN=C1SC(C(=O)Nc2cccc(Br)c2)CC(=O)N1CC (stereo not given) | 0.0
COc1ccc(CC(=O)n2nc(-c3ccccc3)nc2NCc2ccco2)cc1 | 641.7*
CC12CCC(C(=O)Nc3ccccc3N3CCOCC3)(CC1=O)C2(C)C (stereo not given) | 8.3
COc1ccc(C2=NN(CC(=O)NCc3ccco3)C(=O)CC2)cc1 | 0.0
O=c1c(/C=C(\O)c2ccc(F)cc2)nc2ccccc2n1-c1ccccc1 | 127.6*
CSc1nc2sc3c(c2c(=O)[nH]1)CCC3 | 0.0
CN1C(=O)CC(C(=O)O)SC1=Nc1cccc(C(F)(F)F)c1 (stereo not given) | 30.0

Assay outcomes deposited in PubChem by Columbia University Molecular Screening Center.
